Measured values as given in ChEMBL document CHEMBL3120062, “Novel 8-(p-substituted-phenyl/benzyl)xanthines with selectivity for the A2A adenosine receptor possess bronchospasmolytic activity” (Eur J Med Chem, 2014).
Activity calls are given as the source filed them. The calls are words filed in the database; no cut-off is given here.

Legend:
Adenosine receptor A3 = target: T1, Adenosine receptor A3 (Homo sapiens, UniProt P0DMS8); test: Displacement of [3H]-HEMADO from human recombinant adenosine A3 receptor expressed in CHO cell membranes after 3 hrs by microbeta counting analysis
T1 sequence (P0DMS8 whole entry): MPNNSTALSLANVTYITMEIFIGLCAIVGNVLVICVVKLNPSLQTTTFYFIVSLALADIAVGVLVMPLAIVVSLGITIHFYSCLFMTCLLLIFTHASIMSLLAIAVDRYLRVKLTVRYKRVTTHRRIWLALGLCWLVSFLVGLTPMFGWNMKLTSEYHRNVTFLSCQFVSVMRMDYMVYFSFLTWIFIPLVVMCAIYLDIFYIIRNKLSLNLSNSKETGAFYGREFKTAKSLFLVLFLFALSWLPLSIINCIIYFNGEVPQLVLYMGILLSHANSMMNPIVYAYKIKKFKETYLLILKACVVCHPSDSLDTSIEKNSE
Procedure, shortened: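 Human A3 receptor in stably transfected CHO cell membranes (10-50 µg protein), resuspended in 50 mM Tris/HCl, 10 mM MgCl2, 1 mM EDTA, pH 8.25. Incubated with [3H]HEMADO (1 nM) for 3 h at 25 °C, then filtered, washed and scintillation counted. Nonspecific binding was defined with R-PIA. Ki came from non-linear curve fitting; geometric means of 3–5 experiments.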

Adenosine receptor A2a = Adenosine receptor A2a (Homo sapiens, UniProt P29274); test: Displacement of [3H]-NECA from human recombinant adenosine A2A receptor expressed in CHO cell membranes after 3 hrs by microbeta counting analysis
Procedure, shortened: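 Crude membranes (10-50 µg protein) from CHO cells stably expressing the human A2A receptor, in 50 mM Tris/HCl pH 7.4. Incubated with [3H]NECA (10 nM) for 3 h at 25 °C, then filtered, washed with ice-cold buffer and scintillation counted. Nonspecific binding was defined with R-PIA. Ki came from non-linear curve fitting; geometric means of 3–5 experiments.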

Adenosine receptor A1 = target: T2, Adenosine receptor A1 (Homo sapiens, UniProt P30542); test: Displacement of [3H]-CCPA from human recombinant adenosine A1 receptor expressed in CHO cell membranes after 3 hrs by microbeta counting analysis
T2 sequence (P30542 whole entry): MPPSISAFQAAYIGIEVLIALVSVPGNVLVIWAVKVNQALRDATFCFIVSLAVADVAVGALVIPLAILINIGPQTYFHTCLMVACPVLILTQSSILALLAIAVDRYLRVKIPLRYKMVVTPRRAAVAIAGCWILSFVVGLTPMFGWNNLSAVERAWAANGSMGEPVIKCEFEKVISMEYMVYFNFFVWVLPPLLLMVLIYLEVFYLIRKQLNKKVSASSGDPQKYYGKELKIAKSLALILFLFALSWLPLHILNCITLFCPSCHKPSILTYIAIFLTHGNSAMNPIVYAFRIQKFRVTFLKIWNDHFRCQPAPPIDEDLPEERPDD
Procedure, shortened: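 Human A1 receptor stably expressed in CHO cells. Crude membranes (10-50 µg protein) in 50 mM Tris/HCl pH 7.4 were incubated with [3H]CCPA (1 nM) for 3 h at 25 °C, then filtered, washed with ice-cold buffer and counted by scintillation. Nonspecific binding was defined with theophylline. Ki came from non-linear curve fitting; geometric means of 3–5 experiments.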

Adenosine receptor A2b = target: T3, Adenosine receptor A2b (Homo sapiens, UniProt P29275); test: Binding affinity to human recombinant adenosine A2B receptor expressed in CHO cell membranes assessed as inhibition of NECA-stimulated adenylyl cyclase activity after 20 mins
T3 sequence (P29275 whole entry): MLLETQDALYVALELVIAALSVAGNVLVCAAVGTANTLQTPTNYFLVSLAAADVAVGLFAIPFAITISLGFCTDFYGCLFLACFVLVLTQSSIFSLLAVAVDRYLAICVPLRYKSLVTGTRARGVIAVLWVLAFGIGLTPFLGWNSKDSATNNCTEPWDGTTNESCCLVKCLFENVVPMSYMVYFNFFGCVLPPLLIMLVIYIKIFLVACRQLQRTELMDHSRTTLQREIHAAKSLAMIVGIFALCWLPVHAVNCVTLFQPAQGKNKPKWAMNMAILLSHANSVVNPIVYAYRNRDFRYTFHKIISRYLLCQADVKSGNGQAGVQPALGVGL
Procedure, shortened: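 Membranes from CHO cells stably expressing the human A2B receptor, prepared fresh by one 54,000 g spin and used immediately in 50 mM Tris/HCl pH 7.4. Concentration-dependent inhibition of NECA-stimulated adenylyl cyclase was measured with about 150,000 cpm [α-32P]ATP for 20 min. Ki was calculated from IC50 with the Cheng–Prusoff equation. Geometric means of 3–5 experiments.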

Cavia porcellus [1] = test: Bronchospasmolytic activity in histamine aerosol-induced Dunkin-Hartley guinea pig assessed as time required for onset of bronchospasm at 50 mg/kg, po pretreated for 1 hr followed by histamine aerosol-challenge (reference value: 67 +/- 2 seconds); assay type: functional
Cavia porcellus [2] = test: Bronchospasmolytic activity in histamine aerosol-induced Dunkin-Hartley guinea pig assessed as survival at 50 mg/kg, po pretreated for 1 hr followed by histamine aerosol-challenge relative to control; assay type: functional
Procedure, shortened: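 Male Dunkin Hartley guinea pigs (250 ± 30 g), 4 per group, fasted overnight. Each animal was given test drug, theophylline or vehicle at 50 mg/kg by mouth in CMC + distilled water, 1 h before challenge. It was then exposed singly in a histamine chamber to 5 ml of 1% histamine aerosolised over 1 min. Onset, jerk duration, severity and death or survival were recorded. Survival is given as % of the group.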

Cavia porcellus [3] = test: Bronchospasmolytic activity in histamine aerosol-induced Dunkin-Hartley guinea pig assessed as duration of jerks at 50 mg/kg, po pretreated for 1 hr followed by histamine aerosol-challenge (reference value: 172 +/- 4 seconds); assay type: functional
Homo sapiens [4] = species on record: Homo sapiens; test: Selectivity ratio of Ki for human recombinant adenosine A1 receptor to Ki for human recombinant adenosine A2A receptor
Homo sapiens [5] = species on record: Homo sapiens; test: Selectivity ratio of Ki for human recombinant adenosine A2B receptor to Ki for human recombinant adenosine A2A receptor
Homo sapiens [6] = species on record: Homo sapiens; test: Selectivity ratio of Ki for human recombinant adenosine A3 receptor to Ki for human recombinant adenosine A2A receptor
Cavia porcellus [7] = test: Bronchospasmolytic activity in histamine aerosol-induced Dunkin-Hartley guinea pig assessed as severity of bronchospasm at 50 mg/kg, po pretreated for 1 hr followed by histamine aerosol-challenge; assay type: functional, organism-based; parameters: dose 50 mg/kg

Chain of Adenosine receptor A2a (P29274 whole entry): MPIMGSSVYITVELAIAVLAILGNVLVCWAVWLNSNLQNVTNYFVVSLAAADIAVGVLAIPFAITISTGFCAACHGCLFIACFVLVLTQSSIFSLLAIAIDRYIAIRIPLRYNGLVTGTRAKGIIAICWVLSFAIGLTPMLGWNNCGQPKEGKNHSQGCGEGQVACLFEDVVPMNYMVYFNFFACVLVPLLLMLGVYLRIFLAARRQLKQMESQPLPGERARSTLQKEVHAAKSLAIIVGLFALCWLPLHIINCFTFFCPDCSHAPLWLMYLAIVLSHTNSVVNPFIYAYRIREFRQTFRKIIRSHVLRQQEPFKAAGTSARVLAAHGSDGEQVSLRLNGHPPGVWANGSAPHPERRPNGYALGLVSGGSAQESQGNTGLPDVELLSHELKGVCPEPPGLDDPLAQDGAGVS

SMILES | Ki (Adenosine receptor A3) | Ki (Adenosine receptor A2a) | Ki (Adenosine receptor A1) | Ki (Adenosine receptor A2b) | Time (Cavia porcellus [1]) | survival at 50 mg/kg (Cavia porcellus [2]) | Time (Cavia porcellus [3]) | Ratio Ki (Homo sapiens [4]) | Ratio Ki (Homo sapiens [5]) | Ratio Ki (Homo sapiens [6]) | Activity (Cavia porcellus [7])
Cn1c(=O)c2[nH]c(Cc3ccc(OCCCCl)cc3)nc2n(C)c1=O | > 30000 nM | > 10000 nM | > 30000 nM | > 10000 nM | 75 s | 50% | 44 s |  |  |  | 
Cn1c(=O)c2[nH]c(Cc3ccc(OCCCN4CCOCC4)cc3)nc2n(C)c1=O | > 30000 nM | > 10000 nM | > 30000 nM | > 10000 nM | 108 s | 100% |  |  |  |  | 
Cn1c(=O)c2[nH]c(-c3ccc(OCCN4CCOCC4)cc3)nc2n(C)c1=O | 2740 nM | 310 nM | 2580 nM | 1340 nM | 104 s | 100% | 45 s | 8.3 | 4.3 | 8.8 | 
CCN(CC)CCOc1ccc(-c2nc3c([nH]2)c(=O)n(C)c(=O)n3C)cc1 | 6820 nM | 250 nM | 1590 nM | 2590 nM | 115 s | 75% | 49 s | 6.4 | 10 | 27 | 
Cn1c(=O)c2[nH]c(-c3ccc(OCCC4CCNCC4)cc3)nc2n(C)c1=O | 6510 nM | 290 nM | 1330 nM | 2900 nM | 121 s | 75% | 22 s | 4.6 | 10 | 22 | 
Cn1c(=O)c2[nH]c(-c3ccc(OC4CCCC4)cc3)nc2n(C)c1=O | > 10000 nM | 72 nM | > 30000 nM | 1000 nM | 72 s | 50% | 35 s | > 420 | 14 | > 420 | 
Cn1c(=O)c2[nH]c(Cc3ccc(OCCCn4ccnc4)cc3)nc2n(C)c1=O | > 30000 nM | 3170 nM | > 30000 nM | > 10000 nM | 83 s | 50% |  | > 9.5 | > 3.2 | > 9.5 | 
Cn1c(=O)c2[nH]c(-c3ccc(OCCCN4CCN(Cc5ccccc5Cl)CC4)cc3)nc2n(C)c1=O | 6890 nM | 120 nM | 1850 nM | 170 nM | 109 s | 100% |  | 15 | 1.4 | 57 | Active
Cn1c(=O)c2[nH]c(-c3ccc(OCCCn4ccnc4)cc3)nc2n(C)c1=O | 2270 nM | 42 nM | 890 nM | 1050 nM | 108 s | 75% | 71 s | 21 | 25 | 54 | 
Cn1c(=O)c2[nH]c(-c3ccc(OCCCCl)cc3)nc2n(C)c1=O | > 30000 nM | 45 nM | > 10000 nM | > 10000 nM | 114 s | 100% | 30 s | > 220 | > 220 | > 670 | 
Cn1c(=O)c2[nH]c(Cc3ccc(OCCCN4CCC5(CC4)OCCO5)cc3)nc2n(C)c1=O | > 30000 nM | 8090 nM | > 30000 nM | > 10000 nM | 73 s | 50% | 23 s | > 3.7 | > 1.2 | > 3.7 | 
Cn1c(=O)c2nc[nH]c2n(C)c1=O.O [THEOPHYLLINE] |  |  |  |  | 92 s | 100% | 89 s |  |  |  | 
Cn1c(=O)c2[nH]c(-c3ccc(OCCN4CCCC4)cc3)nc2n(C)c1=O | 4600 nM | 200 nM | 1200 nM | 1970 nM | 111 s | 100% | 32 s | 6 | 9.9 | 23 | 
CN(C)CCOc1ccc(-c2nc3c([nH]2)c(=O)n(C)c(=O)n3C)cc1 | 9380 nM | 400 nM | 1820 nM | 4950 nM | 111 s | 100% | 39 s | 4.6 | 12 | 24 | 
